Assay results gathered from unrelated publications.
Each line is one published result; the experiments were not run side by side.
Target: Rhodopsin kinase GRK1 (GRK1, Homo sapiens, UniProt Q15835)
One construct used (Q15835 1-563): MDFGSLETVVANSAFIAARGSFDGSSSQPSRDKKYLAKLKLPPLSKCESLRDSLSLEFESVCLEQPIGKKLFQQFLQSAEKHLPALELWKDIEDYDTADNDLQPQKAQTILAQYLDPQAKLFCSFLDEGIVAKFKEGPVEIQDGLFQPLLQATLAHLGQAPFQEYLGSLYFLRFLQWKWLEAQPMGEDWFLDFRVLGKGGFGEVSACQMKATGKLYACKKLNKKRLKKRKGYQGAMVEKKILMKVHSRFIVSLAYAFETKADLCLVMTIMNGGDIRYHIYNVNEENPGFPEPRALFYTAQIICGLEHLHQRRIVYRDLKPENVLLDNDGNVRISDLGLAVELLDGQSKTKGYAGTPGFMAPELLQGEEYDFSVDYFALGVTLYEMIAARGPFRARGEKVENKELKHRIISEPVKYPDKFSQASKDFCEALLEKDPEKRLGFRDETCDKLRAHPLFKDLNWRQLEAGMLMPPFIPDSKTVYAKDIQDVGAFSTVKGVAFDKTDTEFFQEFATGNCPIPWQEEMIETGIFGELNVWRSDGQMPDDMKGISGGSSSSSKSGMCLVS

| SMILES | test | conditions | quantity | result |
| --- | --- | --- | --- | --- |
| O=C(NS(=O)(=O)c1ccc(NCC2CCOCC2)c([N+](=O)[O-])c1)c1ccc(N2CCN(Cc3ccc(C(F)(F)F)cc3-c3ccc(Cl)cc3)CC2)cc1Oc1cnc2[nH]ccc2c1 | cell-free assay, competition with immobilised ligand | 1 µM | remaining binding | 100% |
| COc1cc(Cl)c(C(=O)N[C@@H](CN[C@H]2CC[C@@H](N)CC2)Cc2ccc(C#N)cc2)cc1-c1ccc(CN[C@H](C)c2ccc(C)cc2)o1 | enzyme activity, inhibitor | 1 µM | remaining activity | 100% |
| COc1ccc2cc(OCC3(C(=O)O)CN(C(=O)c4ccc(F)cc4)C3)ccc2c1 | cell-free assay, competition with immobilised ligand | 1 µM | remaining binding | 100% |
| Cn1c2c(Cl)c(Cl)ccc2c2cc(N)[nH]c(=O)c21 | thermal stability, DSF | 10 µM | ΔTm | 0.5 °C |
| Cc1cc(NC(=O)c2cccc(S(F)(F)(F)(F)F)c2)cc(-n2ccn3nc(-c4cccnc4)cc23)c1 | cell-free assay, competition with immobilised ligand | 1 µM | remaining binding | 50.4% |
| Cn1c2c(c3ccc(Cl)c(Cl)c31)C(C#N)C1(CCCCC1)NC2=O (racemic) | thermal stability, DSF | 10 µM | ΔTm | 0.1 °C |
| Cc1ccc(C(=O)NCc2ccsc2)cc1C#Cc1cn(C(C)C)c2ncnc(N)c12 | enzyme activity, inhibitor | 1 µM | activity vs control | 106% |
| Cc1sc(C(=O)NC2COC2)cc1-n1cc(NC(=O)Nc2c(F)cccc2Cl)cn1 | enzyme activity, inhibitor | 10 µM | remaining activity | 113% |
| Cn1c2c(Cl)c(Cl)ccc2c2cn[nH]c(=O)c21 | thermal stability, DSF | 10 µM | ΔTm | 1.3 °C |
| Cc1cnc(NC2CCOCC2)nc1-n1cnc(C(=O)NC(CN)c2cc(F)cc(Cl)c2)c1 (stereo not drawn) | enzyme activity, inhibitor, radiometric | 1 µM | remaining activity | 98% |
| Cn1c2c(c3ccc(Cl)c(Cl)c31)C(C#N)C1(CCCC1)NC2=O (stereo not drawn) | thermal stability, DSF | 10 µM | ΔTm | 0 °C |
| O=C(Nc1cnn(-c2csc(C(=O)NC3COC3)c2)c1)Nc1c(F)cccc1Cl | enzyme activity, inhibitor | 5 µM | remaining activity | 92.9% |
| Nc1ncnc2occ(-c3ccc(NC(=O)Nc4cc(C(F)(F)F)ccc4F)cc3)c12 | cell-free assay, inhibitor | 20 µM | remaining signal | 100% |
| Cc1ccc(C(=O)Nc2ccc(CN3CCN(C)CC3)c(C(F)(F)F)c2)cc1C#Cc1cnc2cccnn12 | enzyme activity, inhibitor | 23.5 nM | remaining activity | 93% |
| O=C(N1CCS(=O)(=O)CC1)N1C[C@H](c2ccc(OC(F)(F)F)cc2)C[C@H](c2nc(C3CC3)no2)C1 | cell-free assay, competition with immobilised ligand | 1 µM | remaining binding | 92% |
